One assay has as its system HepG2. As to the kind of experiment: Cytotoxicity in human HepG2 cells assessed as reduction in cell viability incubated for 48 hrs by MTT assay. The format is functional, cell-based. Conditions: HepG2, 48 h. In a few lines: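 MTT viability. Cells were seeded in 96-well plates overnight and exposed to a range of concentrations. MTT (5 mg/mL) was added for 4 h, formazan was dissolved in DMSO and absorbance read at 570 nm. Three independent experiments.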

Assay [1] concerns A549. As to the kind of experiment: Cytotoxicity in human A549 cells assessed as reduction in cell viability incubated for 48 hrs by MTT assay. The format is functional, cell-based. Conditions: A549, 48 h. The method, boiled down: (§1)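 MTT viability. U251 and NCI-H1299 were grown in DMEM, the other lines in RPMI 1640, each with 10% FBS, penicillin and streptomycin, at 37 °C in 5% CO2. Cells were seeded in 96-well plates overnight and exposed to a range of concentrations. MTT (5 mg/mL) was added for 4 h, formazan was dissolved in DMSO and absorbance read at 570 nm. Three independent experiments.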
(In general: Tetrazolium assays rely on reduction of a dye to a coloured formazan, in cell work by metabolically active cells.)

In the next assay the test system is SW-620. As to the kind of experiment: Cytotoxicity in human SW620 cells assessed as reduction in cell viability incubated for 48 hrs by MTT assay. The format is functional, cell-based. Conditions: SW-620, 48 h. In a few lines:
as §1

In a further assay the test system is KB. Kind of assay: Cytotoxicity in human KB cells assessed as reduction in cell viability incubated for 48 hrs by MTT assay. It counts as functional, cell-based. In a few lines:
as §1

Assay [2] relates to A549. As to the kind of experiment: Induction of cytoplasmic vacuolization in human A549 cells. The format is functional, cell-based.
For assay [3], the system named is A549. As to the kind of experiment: Induction of apoptosis in human A549 cells assessed as early apoptotic cells at 20 uM by annexinV-FITC and propidium iodide staining based flow cytometric analysis (reference value: 1.47%). It counts as functional. (In general: Flow cytometry measures light scatter and fluorescence of single cells or particles in a stream.)
In assay [4] the test system is A549. Kind of assay: Induction of apoptosis in human A549 cells assessed as late apoptotic cells at 20 uM by annexinV-FITC and propidium iodide staining based flow cytometric analysis (reference value: 3.14%). It counts as functional.
Assay [5] has as its system NCI-H1299. As to the kind of experiment: Induction of apoptosis in human NCI-H1299 cells assessed as late apoptotic cells at 10 uM by annexinV-FITC and propidium iodide staining based flow cytometric analysis (reference value: 3.29%). It counts as functional.
The subject of assay [6] is NCI-H1299. As to the kind of experiment: Induction of apoptosis in human NCI-H1299 cells assessed as necrotic cells at 20 uM by annexinV-FITC and propidium iodide staining based flow cytometric analysis (reference value: 3.17%). The format is functional.
In assay [7] the test system is NCI-H1299. As to the kind of experiment: Induction of apoptosis in human NCI-H1299 cells assessed as induction of PARP cleavage at 2.5 to 10 uM incubated for 24 hrs by Western blot analysis. The format is functional, cell-based. In a few lines:
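Western blot. Cells were cultured overnight in six-well plates, then exposed to various concentrations for 24 h before immunoblotting.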
On the technique in general: A western blot detects proteins with antibodies after separation by electrophoresis.

The subject of assay [8] is NCI-H1299. As to the kind of experiment: Induction of mitochondria-derived paraptosis in human NCI-H1299 cells assessed as formation of fluorescent vacuoles after 3 hrs by Mito-Tracker staining based fluorescence microscopy. The format is functional, cell-based. The method, boiled down:
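Live-cell imaging. Treated cells on coverslips were stained with Mito-Tracker Red (100 nM) at 37 °C for 30 min, washed three times with PBS and stained with Hoechst 33342 (10 μg/mL) for 15 min. Images were taken by confocal or fluorescence microscopy at the indicated times.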

Assay [9] has as its system A549. As to the kind of experiment: Induction of mitochondria-derived paraptosis in human A549 cells assessed as induction of HMGB1 translocation from nucleus to cytoplasm at 10 uM incubated for 24 hrs by immunofluorescence staining. It counts as functional, cell-based. The method, boiled down:
(§2)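 HMGB1 immunofluorescence. Cells were treated at 10 μM for 24 h, fixed in 4% paraformaldehyde for 30 min, permeabilised with 0.3% Triton X-100 for 15 min and blocked with 5% BSA for 30 min. Anti-HMGB1 was applied at 4 °C overnight and the secondary antibody at 37 °C for 1 h. Nuclei were counterstained with DAPI and cells imaged by confocal microscopy.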

Assay [10] concerns NCI-H1299. Kind of assay: Induction of mitochondria-derived paraptosis in human NCI-H1299 cells assessed as induction of HMGB1 translocation from nucleus to cytoplasm at 10 uM incubated for 24 hrs by immunofluorescence staining. The format is functional, cell-based. The method, boiled down: as §2
The test system of assay [11] is NCI-H1299. Kind of assay: Induction of ROS generation in human NCI-H1299 cells by DCFH-DA staining based flow cytometry. It counts as functional, cell-based. To be noted: TDE = time-dependent effect. The method, boiled down: (§3)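 ROS by flow cytometry. Cells were exposed for the indicated times, then stained with DCFH-DA (10 μM). DCF mean fluorescence intensity was compared with untreated control. Mean ± SD, n = 3.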

The test system of assay [12] is NCI-H1299. As to the kind of experiment: Induction of ROS generation in human NCI-H1299 cells after 1 hr by DCFH-DA staining based flow cytometry relative to untreated control. It counts as functional. The method, boiled down:
as §3

As a reminder, the IC50 is the midpoint of a concentration-inhibition curve.

Each structure is given as a SMILES string. Active and inactive are the calls of the source. The calls are words filed in the database; no cut-off is given here.

Take `COC(=O)c1c(CCc2ccccc2)cc(O)c(CC=C(C)C)c1O`: the IC50 in the assay on HepG2 worked out at 6.3 µM; in the assay with A549 [1], 6 µM; with SW-620 it was 6.3 µM; in the assay with KB, 6.7 µM. The outcome in the assay on A549 [2], with NCI-H1299 [8], in the assay on A549 [9] and in the assay with NCI-H1299 [10] was Active. In addition, the Activity in the assay on A549 [3] was 2.44%; in the assay with A549 [4], 4.14%; in the assay with NCI-H1299 [5], 3.36%; in the assay on NCI-H1299 [6], 3.49%; in the assay with NCI-H1299 [11], “Tde”. Further, the result in the assay on NCI-H1299 [7] was inactive. Besides, in the assay with NCI-H1299 [12], the “fold change (FC)” value came to 30.
